Measured values published in ChEMBL document CHEMBL1629492 (Eur J Med Chem, 2010).

Assays:
[1] = molecular target: T1, Alpha-1D adrenergic receptor (Homo sapiens, UniProt P25100); experiment: Displacement of [3H]prazosin from human Alpha-1D adrenoceptor expressed in CHO cells; assay type: cell-based
T1 sequence (P25100 whole entry): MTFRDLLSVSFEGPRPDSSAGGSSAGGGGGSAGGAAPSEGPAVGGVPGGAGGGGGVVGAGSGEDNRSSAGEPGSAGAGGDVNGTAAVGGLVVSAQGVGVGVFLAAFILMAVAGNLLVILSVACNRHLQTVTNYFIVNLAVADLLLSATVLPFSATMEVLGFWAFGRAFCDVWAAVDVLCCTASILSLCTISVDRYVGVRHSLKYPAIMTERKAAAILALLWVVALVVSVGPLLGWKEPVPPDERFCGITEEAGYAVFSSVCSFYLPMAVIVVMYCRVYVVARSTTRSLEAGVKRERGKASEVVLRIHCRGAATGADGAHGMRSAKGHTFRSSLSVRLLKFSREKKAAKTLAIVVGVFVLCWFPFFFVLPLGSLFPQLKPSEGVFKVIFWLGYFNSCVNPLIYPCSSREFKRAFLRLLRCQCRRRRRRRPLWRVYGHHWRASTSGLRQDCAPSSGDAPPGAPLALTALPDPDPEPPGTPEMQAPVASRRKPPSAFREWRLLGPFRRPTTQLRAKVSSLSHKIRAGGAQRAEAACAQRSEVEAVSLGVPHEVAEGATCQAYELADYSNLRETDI
In short: (§1)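 Membranes ([…], as printed) from CHO cells stably expressing the cloned human α1d subtype were incubated with 0.1–0.4 nM [³H]prazosin and competing drug (1 pM upward) in 50 mM Tris-HCl, pH 7.4, for 30 min at 25 °C. Phentolamine defined non-specific binding. IC50 was converted to Ki by Cheng–Prusoff. Reported as pKi from 2–3 triplicate experiments.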

[2] = Selectivity ratio of Ki for human alpha1A adrenoceptor to Ki for human Alpha-1D adrenoceptor
In short: (§2)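 Subtype selectivity is the antilog of the difference between pKi values, from [³H]prazosin displacement (0.1–0.4 nM, 30 min, 25 °C, pH 7.4) at cloned human α1a, α1b and α1d receptors in CHO membranes. Ki values came from IC50 via Cheng–Prusoff.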

Rattus norvegicus [3] = species: Rattus norvegicus; experiment: Selectivity ratio of EC50 for alpha1D adrenoceptor in Wistar rat thoracic aorta to Ki for Alpha-1B adrenoceptor in Wistar rat spleen; assay type: tissue-based
Rattus norvegicus [4] = species: Rattus norvegicus; experiment: Selectivity ratio of EC50 for alpha1D adrenoceptor in Wistar rat thoracic aorta to EC50 for Alpha-1B adrenoceptor in Wistar rat spleen; assay type: tissue-based
Rattus norvegicus [5] = species: Rattus norvegicus; experiment: Selectivity ratio of EC50 for alpha1A adrenoceptor in Wistar rat vas deferens to Ki for Alpha-1B adrenoceptor in Wistar rat spleen; assay type: tissue-based
[6] = molecular target: T2, Alpha-1A adrenergic receptor (Rattus norvegicus, UniProt P43140); experiment: Antagonist activity at alpha1A adrenoceptor in Wistar rat vas deferens assessed as noradrenaline induced contractions after 30 mins; assay type: functional, tissue-based; settings: read-out: pA2 (converted)
T2 sequence (P43140 whole entry): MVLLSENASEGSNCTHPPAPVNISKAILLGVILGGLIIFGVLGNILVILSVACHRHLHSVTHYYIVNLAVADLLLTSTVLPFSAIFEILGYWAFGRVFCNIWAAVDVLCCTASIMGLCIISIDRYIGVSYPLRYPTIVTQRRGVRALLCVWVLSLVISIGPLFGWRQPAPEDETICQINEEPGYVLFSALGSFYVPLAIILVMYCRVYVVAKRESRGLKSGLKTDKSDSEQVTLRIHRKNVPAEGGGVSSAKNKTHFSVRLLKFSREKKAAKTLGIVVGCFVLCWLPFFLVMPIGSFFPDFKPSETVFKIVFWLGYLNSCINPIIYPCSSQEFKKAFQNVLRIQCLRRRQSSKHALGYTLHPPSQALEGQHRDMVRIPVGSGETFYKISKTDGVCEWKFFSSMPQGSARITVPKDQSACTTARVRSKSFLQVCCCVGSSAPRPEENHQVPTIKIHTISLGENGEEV
In short: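 Prostatic portions (2 cm) of vas deferens from male Wistar rats (275–300 g) were held under 0.35 g tension in Tyrode solution at 37 °C with cocaine present. Tissues were equilibrated 45 min, primed twice with noradrenaline, then given a cumulative isotonic noradrenaline curve.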

Rattus norvegicus [7] = species: Rattus norvegicus; experiment: Selectivity ratio of Ki for alpha1A adrenoceptor in Wistar rat vas deferens to Ki for Alpha-1D adrenoceptor in Wistar rat thoracic aorta; assay type: tissue-based
Rattus norvegicus [8] = species: Rattus norvegicus; experiment: Selectivity ratio of Ki for alpha1A adrenoceptor in Wistar rat vas deferens to EC50 for Alpha-1D adrenoceptor in Wistar rat thoracic aorta; assay type: tissue-based
[9] = molecular target: T3, Alpha-1A adrenergic receptor (Homo sapiens, UniProt P35348); experiment: Displacement of [3H]prazosin from human alpha1A adrenoceptor expressed in CHO cells; assay type: cell-based
T3 sequence (P35348 whole entry): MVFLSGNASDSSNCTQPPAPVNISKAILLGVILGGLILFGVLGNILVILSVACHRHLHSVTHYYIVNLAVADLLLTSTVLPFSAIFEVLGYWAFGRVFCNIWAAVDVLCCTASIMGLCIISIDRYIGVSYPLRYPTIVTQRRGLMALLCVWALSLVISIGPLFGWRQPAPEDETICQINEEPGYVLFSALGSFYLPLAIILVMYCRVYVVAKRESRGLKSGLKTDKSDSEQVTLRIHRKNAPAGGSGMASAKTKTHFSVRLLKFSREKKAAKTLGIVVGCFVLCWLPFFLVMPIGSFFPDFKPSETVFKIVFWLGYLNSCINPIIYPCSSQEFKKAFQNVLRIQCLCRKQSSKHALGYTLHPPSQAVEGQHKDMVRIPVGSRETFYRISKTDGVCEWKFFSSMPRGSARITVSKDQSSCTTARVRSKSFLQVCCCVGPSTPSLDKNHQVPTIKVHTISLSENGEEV
In short: as §1, with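 “α1a” for “α1d”, “competitor” for “competing drug”, “up to the top concentration)” for “upward)”, “Non-specific binding was” for “Phentolamine”, “with phentolamine, and incubations ended by rapid filtration.” for “non-specific binding.”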

Rattus norvegicus [10] = species: Rattus norvegicus; experiment: Selectivity ratio of EC50 for alpha1A adrenoceptor in Wistar rat vas deferens to EC50 for Alpha-1D adrenoceptor in Wistar rat thoracic aorta; assay type: tissue-based
[11] = Selectivity ratio of Ki for human alpha1A adrenoceptor to Ki for human Alpha-1B adrenoceptor; in short: as §2
Rattus norvegicus [12] = species: Rattus norvegicus; experiment: Selectivity ratio of EC50 for alpha1A adrenoceptor in Wistar rat vas deferens to EC50 for Alpha-1B adrenoceptor in Wistar rat spleen; assay type: tissue-based

Structure (SMILES) | Ki [1] | Ki ratio [2] | Selectivity ratio (Rattus norvegicus [3]) | Selectivity ratio (Rattus norvegicus [4]) | Selectivity ratio (Rattus norvegicus [5]) | Kb [6] | Selectivity ratio (Rattus norvegicus [7]) | Selectivity ratio (Rattus norvegicus [8]) | Ki [9] | Selectivity ratio (Rattus norvegicus [10]) | Ki ratio [11] | Selectivity ratio (Rattus norvegicus [12])
COc1ccc(C[C@@H](C)NC[C@@H]2Oc3ccccc3O[C@@H]2C)cc1S(N)(=O)=O | 15.5 nM | 1 | 0.8 | 0.8 | 1 | 16.2 nM | 1 | 1 | 11.5 nM | 1 | 3 | 1
COc1ccc(C[C@@H](C)NCCOc2ccccc2OCC(F)(F)F)cc1S(N)(=O)=O | 0.955 nM | 2 | 1 | 1 | 4 | 0.263 nM | 4 | 4 | 0.603 nM | 4 | 9 | 4
COc1ccc(C[C@@H](C)NC[C@H]2Oc3ccccc3O[C@H]2C)cc1S(N)(=O)=O | 17.4 nM | 0.9 | 0.5 | 0.5 | 1 | 30.2 nM | 2 | 2 | 19.1 nM | 2 | 4 | 1
COc1ccc(C[C@@H](C)NCCOc2ccccc2OC(C)C)cc1S(N)(=O)=O | 0.245 nM | 0.7 | 3 | 3 | 7 |  | 2 | 2 | 0.339 nM | 2 | 5 | 7
COc1ccc(C[C@@H](C)NCCOc2ccccc2OCc2ccccc2)cc1S(N)(=O)=O | 0.324 nM | 0.9 | 4 | 4 | 12 |  | 3 | 3 | 0.347 nM | 3 | 6 | 12
